Measurements: ChEMBL document CHEMBL1125203, “The synthesis and antiviral activity of some 4'-thio-2'-deoxy nucleoside analogues” (J Med Chem, 1991)
In brackets after ≈: the same amount, converted by molar mass.

Key:
[1] = tested on: MRC5; experiment: Minimum inhibitory concentration required to reduce cytopathogenicity of Herpes Virus-1 (HSV-1) in MRC -5 cells by 50%.; format: functional; details: Homo sapiens
How it was run: (§1)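 Plaque reduction: confluent monolayers (HSV-2 in Vero, HSV-1 in MRC-5) infected and overlaid with nutrient agarose holding doubling drug dilutions. Plaques counted after 5 days as % of control, plotted against log concentration, and IC50 read from the plot.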

[2] = tested on: MT4; experiment: Minimum inhibitory concentration required to reduce cytopathogenicity of human immunodeficiency virus-1 (HIV-1) in MT-4 cells by 50%; No activity below ID50 observed; format: functional, cell-based
[3] = tested on: MT4; experiment: Inhibitory dose required to reduce the viability of MT-4 cells by 50%; format: functional, Homo sapiens
How it was run: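 Mock-infected MT-4 cells on the same plate as the HIV test, drug at 100, 10, 1 and 0.1 µM, triplicate wells. Growth inhibition assessed after 5 days by MTT uptake into viable cells, acidified propan-2-ol extraction and spectrophotometric reading.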

[4] = tested on: Vero; experiment: Minimum inhibitory concentration required to reduce cytopathogenicity of Herpes Virus-2 (HSV-2) in vero cells by 50%.; format: functional; details: Chlorocebus sabaeus; how it was run: as §1
[5] = tested on: Vero; experiment: Inhibitory dose required to reduce the viability of vero cells by 50%; format: functional, Chlorocebus sabaeus
[6] = tested on: MRC5; experiment: Minimum inhibitory concentration required to reduce cytopathogenicity of Varicella Zoster Virus (VZV) in MRC-5 cells by 50%.; format: functional; details: Homo sapiens
[7] = Maximum plasma level was measured in mice.; format: ADME, organism-based; details: mouse, read-out: Max plasma level
[8] = tested on: Mus musculus; experiment: Toxicity of compound was measured after ip administration to mice.; format: organism-based; details: in vivo
[9] = Half life was measured in mice.; format: ADME, organism-based; details: mouse, in vivo
[10] = tested on: MRC5; experiment: Minimum inhibitory concentration required to reduce cytopathogenicity of cytomegalovirus (CMV) in MRC-5 cells by 50%.; format: functional; details: Homo sapiens
How it was run: (§2)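 MRC-5 monolayers in 24-well panels, infected after 24 h and overlaid with 0.5% indubiose A37 medium containing drug at 10 and 100 µM. After 5 days, giant cells (plaques) stained with methylene blue and examined microscopically.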

[11] = tested on: MRC5; experiment: Minimum inhibitory concentration required to reduce cytopathogenicity of Cytomegalovirus Virus (CMV) in MRC-5 cells by 50%.; format: functional; details: Homo sapiens; how it was run: as §2

With Cc1cn(C2CC(N=[N+]=[N-])C(CO)S2)c(=O)[nH]c1=O (stereo not given) the MIC50 [1] was greater than 100 µM, the MIC50 [2] was “No activity” and the ID50 [3] was greater than 100 µM. It also gave an MIC50 [4] greater than 100 µM and an ID50 [5] greater than 100 µM.
Cc1cn([C@H]2C[C@H](O)[C@@H](CO)S2)c(=O)[nH]c1=O [4'-THIOTHYMIDINE] showed an MIC50 [6] of 10 µM (≈ 2.58 µg/mL), an MIC50 [1] of 0.37 µM (≈ 0.0956 µg/mL) and a Cmax [7] greater than 35 µM. The MIC50 [2] was “No activity”, the ID50 [3] was 1 µM and the Toxicity [8] was greater than 40 mg/kg. It also gave a half-life [9] of 1 h, an MIC50 [4] of 2.3 µM (≈ 0.594 µg/mL) and an MIC50 [10] of 0.98 µM (≈ 0.253 µg/mL). For the same compound, the ID50 [5] was 7.1 µM.
Compound Cc1cn([C@@H]2C[C@H](O)[C@@H](CO)S2)c(=O)[nH]c1=O has an MIC50 [1] greater than 100 µM, an ID50 [3] greater than 100 µM and an MIC50 [4] greater than 100 µM. The ID50 [5] was greater than 100 µM.
For O=c1[nH]c(=O)n([C@@H]2C[C@H](O)[C@@H](CO)S2)cc1/C=C/Br, the MIC50 [1] was greater than 500 µM, the ID50 [3] was greater than 500 µM and the MIC50 [4] was greater than 500 µM.
With O=c1[nH]c(=O)n([C@H]2C[C@H](O)[C@@H](CO)S2)cc1/C=C/Br the MIC50 [6] was 0.08 µM (≈ 0.0279 µg/mL), the MIC50 [1] was 0.6 µM (≈ 0.21 µg/mL) and the Cmax [7] was greater than 50 µM. For the same compound, the MIC50 [2] was “No activity”, the ID50 [3] was greater than 500 µM and the Toxicity [8] was greater than 40 mg/kg. It also gave a half-life [9] of 2 h, an MIC50 [4] of 10 µM (≈ 3.49 µg/mL) and an ID50 [5] greater than 500 µM.
For Nc1nc2c(ncn2COCCO)c(=O)[nH]1 [ACYCLOVIR], the MIC50 [1] was 1.3 µM (≈ 0.293 µg/mL), the MIC50 [11] was 100 µM (≈ 22.5 µg/mL) and the MIC50 [4] was 1.8 µM (≈ 0.405 µg/mL). It also gave an ID50 [5] greater than 500 µM.
With O=c1[nH]c(=O)n([C@H]2C[C@H](O)[C@@H](CO)O2)cc1/C=C/Br [BRIVUDINE] the MIC50 [6] was 0.02 µM (≈ 0.00666 µg/mL), the MIC50 [1] was 0.03 µM (≈ 0.00999 µg/mL) and the MIC50 [11] was greater than 100 µM. It also gave an MIC50 [4] of 12 µM (≈ 4 µg/mL) and an ID50 [5] greater than 500 µM.
